Data from ChEMBL document CHEMBL1157350, “The structure-activity relationship study on 2-, 5-, and 6-position of the water soluble 1,4-dihydropyridine derivatives blocking N-type calcium channels” (Bioorg Med Chem Lett, 2008).
Values after ≈ are worked out from the molar mass of the structure shown.

Tests used:
[1] = Inhibition of voltage-dependent N-type calcium channel in human IMR32 cells assessed as effect on calcium influx; assay type: cell-based; settings: IMR-32
[2] = biological target: Voltage-gated L-type calcium channel (Rattus norvegicus, UniProt P22002+Q02485+P27732); assay: Inhibition of voltage-dependent L-type calcium channel in rat thoracic aorta ring assessed as effect on high K+ induced contraction by Magnus method; assay type: tissue-based
[3] = Aqueous solubility of the compound; assay type: physicochemical; settings: buffer
How it was run: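 Aqueous suspension left overnight, centrifuged at 10,000 rpm for 5 min; supernatant diluted and quantified by HPLC.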

[4] = Distribution coefficient, log D of the compound; assay type: physicochemical; settings: octanol/water
How it was run: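 Calculated logD at pH 7.4 (PrologD).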

Rattus norvegicus = species: Rattus norvegicus; assay: Inhibition of voltage-dependent N-type calcium channel in rat superior cervical ganglion neurons assessed as effect on Ba2+ current at holding potential of -60 mV at 10 uM by electrophysiology; assay type: tissue-based

| Structure (SMILES) | IC50 [1] [nM] | IC50 [2] [nM] | solubility [3] [mg/mL] | logD [4] | inhibition (Rattus norvegicus) [%] |
| --- | --- | --- | --- | --- | --- |
| COC(OC)C1=C(C(=O)OC/C=C/c2ccc(Cl)cc2)C(c2cccc(Cl)c2)C(C(=O)O)=C(C)N1 (stereo unspecified) | 1700 | 1400 | – | – | – |
| CCC1=C(C(=O)OC/C=C/c2ccccc2)C(c2cccc(Cl)c2)C(C(=O)O)=C(C)N1 (stereo unspecified) | 810 | 7 | – | – | – |
| COC(OC)C1=C(C(=O)OC/C=C/c2ccccc2)C(c2cccc(Cl)c2)C(C(=O)O)=C(C)N1 (stereo unspecified) | 3000 | 8100 | > 15 | 1.29 | 85 |
| CC1=C(C(=O)O)C(c2cccc(Cl)c2)C(C(=O)OC/C=C/c2ccccc2)=C(C#N)N1 (stereo unspecified) | 5800 | 2000 | – | – | – |
| CC1=NC(C)=C(C(=O)O)C(c2cccc(Cl)c2)/C1=C(\O)OC/C=C/c1ccccc1 (stereo unspecified) | 1000 | – | – | – | – |
| COC(OC)C1=C(C(=O)OC/C=C/c2ccccc2Cl)C(c2cccc(Cl)c2)C(C(=O)O)=C(C)N1 (stereo unspecified) | 1800 | 700 | – | – | – |
| COC(OC)C1=C(C(=O)OC/C=C/c2cccc(Cl)c2)C(c2cccc(Cl)c2)C(C(=O)O)=C(C)N1 (stereo unspecified) | 1400 | 1000 | – | – | – |
| CN[C@@H](CC(C)C)C(=O)NCCCC(c1ccc(F)cc1)c1ccc(F)cc1 | – | – | – | – | 83 |
| COC(OC)C1=C(C(=O)O)C(c2cccc(Cl)c2)C(C(=O)OC/C=C/c2ccccc2)=C(C)N1 (stereo unspecified) | 3900 | 1300 | – | – | – |
| CC1=C(C(=O)O)C(c2cccc(Cl)c2)C(C(=O)OCCC(c2ccccc2)c2ccccc2)=C(C(F)(F)F)N1 (stereo unspecified) | 1700 | – | 3.5 (≈ 6.3 mM) | 3.51 | – |

More lines, in order of falling IC50 [1], values ahead:

| IC50 [1] [nM] | IC50 [2] [nM] | solubility [3] [mg/mL] | logD [4] | Structure (SMILES) | inhibition (Rattus norvegicus) [%] |
| --- | --- | --- | --- | --- | --- |
| 3500 | – | – | – | CC1=C(C(=O)O)C(c2cccc([N+](=O)[O-])c2)C(C(=O)OC/C=C/c2ccccc2)=C(C)N1 (stereo unspecified) | – |
| 3000 | 4400 | – | – | COc1cccc(/C=C/COC(=O)C2=C(C(OC)OC)NC(C)=C(C(=O)O)C2c2cccc(Cl)c2)c1 (stereo unspecified) | – |
| 2500 | 5900 | 10.2 (≈ 19.8 mM) | 1.2 | COc1ccccc1/C=C/COC(=O)C1=C(C(OC)OC)NC(C)=C(C(=O)O)C1c1cccc(Cl)c1 (stereo unspecified) | – |
| 2100 | 540 | – | – | COc1ccc(/C=C/COC(=O)C2=C(C(OC)OC)NC(C)=C(C(=O)O)C2c2cccc(Cl)c2)cc1 (stereo unspecified) | – |
| 2000 | 3200 | – | – | COC(OC)C1=C(C(=O)OC/C=C/c2ccc(C(F)(F)F)cc2)C(c2cccc(Cl)c2)C(C(=O)O)=C(C)N1 (stereo unspecified) | – |
| 1800 | 2000 | – | – | COC(OC)C1=C(C(=O)OC/C=C/c2ccc(F)cc2)C(c2cccc(Cl)c2)C(C(=O)O)=C(C)N1 (stereo unspecified) | – |
| 1600 | – | – | – | COCCOC(=O)C1=C(C)NC(C)=C(C(=O)OC/C=C/c2ccccc2)C1c1cccc([N+](=O)[O-])c1 (stereo unspecified) [CILNIDIPINE] | – |
